target: T1, Xanthine dehydrogenase/oxidase (Bos taurus, UniProt P80457); experiment: Inhibition of bovine Xanthine oxidase assessed as reduction in uric acid level at 10 ug/ml by spectrophotometry; details: cattle
Method in brief: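 Single-concentration screen at 10 μg/mL. XO activity was followed spectrophotometrically as uric acid formation at 293 nm and reported as percent inhibition. Below 60% inhibition at this concentration was recorded as not active.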

T1 sequence (P80457 whole entry): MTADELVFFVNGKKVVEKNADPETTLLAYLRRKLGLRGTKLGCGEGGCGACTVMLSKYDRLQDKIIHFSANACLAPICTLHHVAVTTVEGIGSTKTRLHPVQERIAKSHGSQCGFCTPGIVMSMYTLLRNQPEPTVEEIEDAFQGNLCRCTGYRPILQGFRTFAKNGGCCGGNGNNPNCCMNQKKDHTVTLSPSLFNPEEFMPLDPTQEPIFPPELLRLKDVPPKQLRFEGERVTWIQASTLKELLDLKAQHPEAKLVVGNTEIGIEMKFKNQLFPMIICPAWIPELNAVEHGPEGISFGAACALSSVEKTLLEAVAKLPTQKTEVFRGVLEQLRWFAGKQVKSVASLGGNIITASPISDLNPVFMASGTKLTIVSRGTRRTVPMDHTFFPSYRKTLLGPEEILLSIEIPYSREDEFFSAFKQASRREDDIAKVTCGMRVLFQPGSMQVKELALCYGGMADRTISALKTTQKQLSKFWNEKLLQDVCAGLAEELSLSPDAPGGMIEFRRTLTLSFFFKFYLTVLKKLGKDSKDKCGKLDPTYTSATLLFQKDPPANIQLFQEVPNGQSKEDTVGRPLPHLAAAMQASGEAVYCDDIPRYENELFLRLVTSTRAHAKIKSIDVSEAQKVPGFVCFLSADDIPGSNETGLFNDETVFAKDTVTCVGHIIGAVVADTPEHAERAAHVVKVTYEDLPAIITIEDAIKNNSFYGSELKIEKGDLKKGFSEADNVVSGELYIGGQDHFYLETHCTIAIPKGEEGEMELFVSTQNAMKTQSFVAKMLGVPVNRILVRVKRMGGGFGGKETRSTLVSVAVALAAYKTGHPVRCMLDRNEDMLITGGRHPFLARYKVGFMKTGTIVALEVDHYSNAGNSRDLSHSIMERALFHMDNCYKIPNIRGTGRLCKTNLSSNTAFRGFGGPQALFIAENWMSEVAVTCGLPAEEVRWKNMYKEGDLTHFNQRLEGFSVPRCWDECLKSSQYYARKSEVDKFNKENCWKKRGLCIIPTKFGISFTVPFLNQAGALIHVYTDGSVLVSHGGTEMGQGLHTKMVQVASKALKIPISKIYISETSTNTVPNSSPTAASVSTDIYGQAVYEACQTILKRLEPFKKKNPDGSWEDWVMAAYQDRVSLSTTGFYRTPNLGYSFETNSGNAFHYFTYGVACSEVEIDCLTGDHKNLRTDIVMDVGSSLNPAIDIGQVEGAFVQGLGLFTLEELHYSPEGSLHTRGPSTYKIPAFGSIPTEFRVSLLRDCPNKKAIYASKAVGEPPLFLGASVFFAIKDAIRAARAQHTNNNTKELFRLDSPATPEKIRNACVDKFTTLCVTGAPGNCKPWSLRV

Row | inhibition at 10 µg/mL | Structure (SMILES)
1 | < 60% | O=c1c2cc(O)c(O)cc2oc2cc(O)cc(OCc3cccc(Br)c3)c12
2 | < 60% | O=c1c2cc(O)c(O)cc2oc2cc(O)cc(OCc3ccccc3[N+](=O)[O-])c12
3 | < 60% | O=c1c2cc(O)c(O)cc2oc2cc(O)cc(OCc3ccc(F)cc3)c12
4 | < 60% | O=c1c2cc(O)c(O)cc2oc2cc(O)cc(OCc3ccccc3F)c12
5 | < 60% | O=c1c2cc(O)c(O)cc2oc2cc(O)cc(OCc3cccc([N+](=O)[O-])c3)c12
6 | < 60% | O=c1c2cc(O)c(O)cc2oc2cc(O)cc(OCc3ccc([N+](=O)[O-])cc3)c12
7 | < 60% | O=c1c2cc(O)c(O)cc2oc2cc(O)cc(OCc3ccc(Cl)cc3Cl)c12
8 | < 60% | O=c1c2cc(O)c(O)cc2oc2cc(O)cc(OCc3c(Cl)cccc3Cl)c12
9 | < 60% | O=c1c2cc(O)c(O)cc2oc2cc(O)cc(OCc3cccc(F)c3)c12
10 | < 60% | O=c1c2cc(O)c(O)cc2oc2cc(O)cc(OCc3ccccc3Br)c12
11 | < 60% | O=c1c2cc(O)c(O)cc2oc2cc(O)cc(OCc3cccc(Cl)c3)c12
12 | < 60% | N#Cc1ccccc1COc1cc(O)cc2oc3cc(O)c(O)cc3c(=O)c12
13 | < 60% | N#Cc1cccc(COc2cc(O)cc3oc4cc(O)c(O)cc4c(=O)c23)c1

target: T1, Xanthine dehydrogenase/oxidase; experiment: Inhibition of bovine Xanthine oxidase assessed as reduction in uric acid level by spectrophotometry; details: not given

Row | IC50 | Structure (SMILES)
14 | 6.41 µM | O=c1c2cc(O)c(O)cc2oc2cc(O)cc(OCc3ccccc3Cl)c12
15 | 20.1 µM | O=c1c2cc(O)c(O)cc2oc2cc(O)cc(OCc3ccc(Br)cc3)c12
16 | 7.08 µM | Cc1ccccc1COc1cc(O)cc2oc3cc(O)c(O)cc3c(=O)c12
17 | 4.7 µM | O=c1c2cc(O)c(O)cc2oc2cc(O)cc(OCc3ccc(Cl)cc3)c12
18 | 5.73 µM | Cc1ccc(COc2cc(O)cc3oc4cc(O)c(O)cc4c(=O)c23)cc1
19 | 13.6 µM | Cc1cccc(COc2cc(O)cc3oc4cc(O)c(O)cc4c(=O)c23)c1
20 | 4.67 µM | N#Cc1ccc(COc2cc(O)cc3oc4cc(O)c(O)cc4c(=O)c23)cc1

From ChEMBL document CHEMBL1795214, “Discovery of novel xanthone derivatives as xanthine oxidase inhibitors” (Bioorg Med Chem Lett, 2011)
